Reference: publication PMC8903082 (Journal of medicinal chemistry, 2020)

How the values were obtained:
red blood cells of mice = assay: Hemolytic assay; type: cell-based; conditions: 37 °C, 1 h, testing range up to 250 μg/mL
E. coli [1] = assay: Membrane depolarization study, DiSC3; type: cell-based, Escherichia coli; conditions: 0.5 ×, 1 ×, 2 × and 4 × MIC
E. coli [2] = assay: Fluorescence microscopy; type: cell-based, Escherichia coli; conditions: 2 × MIC, 2 h
[3] = test system: E. coli biofilm formation; assay: Biofilm prevention study; type: cell-based; conditions: Escherichia coli, 48 h, read-out: Inhibition of E. coli biofilm formation
E. coli [4] = assay: Inner membrane permeabilization; type: cell-based, Escherichia coli; conditions: 2-fold MIC
Summary of the method: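 Mid-log E. coli was pelleted at 1000g, washed three times and resuspended to 10^6 CFU/mL in 5 mM HEPES/5 mM glucose (1:1). It was mixed with PI from a 10 μM solution. Fluorescence (ex 535, em 617 nm) was read every 2 min for about 8 min. The test compound was then added and reading continued for 12 min. The negative control received water. Three repeats.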

E. coli [5] = assay: TEM study, E. coli; type: cell-based, Escherichia coli; conditions: 12 μg/mL, 2 h
Summary of the method: (§1)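 Cells were prepared at 10^6 CFU/mL as for MIC testing and treated with the test compound for 2 h at 37 °C; untreated controls ran alongside. Cells were pelleted, washed three times in PBS and resuspended in deionised water. They were dropped on grids, blotted, dried 30 s at 50 °C under vacuum, and imaged by TEM at 60 kV.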

MRSA [6] = assay: Drug resistance study; type: cell-based, Staphylococcus aureus; conditions: 13 passages
MRSA [7] = assay: TEM study, MRSA; type: cell-based, Staphylococcus aureus; conditions: 6 μg/mL, 2 h
Summary of the method: as §1

MRSA [8] = type: cell-based, Staphylococcus aureus; conditions: not told
MRSA [9] = assay: Time-kill study, MRSA; type: cell-based, Staphylococcus aureus; conditions: concentrations of 24 and 48 μg/mL
Summary of the method: (§2)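 Overnight TSB cultures (37 °C, shaking) were subcultured 6 h to mid-log phase. Suspensions at 10^6 CFU/mL were exposed to the test compound at 37 °C for 10, 30, 60 and 120 min (E. coli 12, 24, 48 μg/mL; MRSA 6, 12, 24, 48 μg/mL). Untreated bacteria served as controls. Samples were diluted (MRSA 10^2-fold, E. coli 10^4-fold) and plated on TSB agar for 20 h at 37 °C. Colonies were counted against time. Three repeats.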

MRSA [10] = assay: Fluorescence microscopy; type: cell-based, Staphylococcus aureus; conditions: 2 × MIC, 2 h
E. coli [11] = assay: Time-kill study, E. coli; type: cell-based, Escherichia coli; conditions: concentrations of 24 and 48 μg/mL
Summary of the method: as §2

CCCCCC(=O)N[C@@H](CCCCN)CN1CC(=O)N(c2ccc(N3CN(C[C@H](CCCCN)NC(=O)CCCCC)CC3=O)cc2)C1 [Compound 1, N,N'-((2S,2'S)-(1,4-Phenylenebis(4-oxoimidazolidine-3,1-diyl))-bis(6-aminohexane-1,2-diyl))dihexan amide]
Hemolysis (HC50) (red blood cells of mice): >250 µg/mL

CCCCCCCC(=O)N[C@@H](CCCCN)CN1CC(=O)N(c2ccc(N3CN(C[C@H](CCCCN)NC(=O)CCCCCCC)CC3=O)cc2)C1 [Compound 2, N,N'-((2S,2'S)-(1,4-Phenylenebis(4-oxoimidazolidine-3,1-diyl))-bis(6-aminohexane-1,2-diyl))dioctan amide]
Hemolysis (HC50) (red blood cells of mice): >250 µg/mL

CCCCCCCCCC(=O)N[C@@H](CCCCN)CN1CC(=O)N(c2ccc(N3CN(C[C@H](CCCCN)NC(=O)CCCCCCCCC)CC3=O)cc2)C1 [Compound 3, N,N'-((2S,2'S)-(1,4-Phenylenebis(4-oxoimidazolidine-3,1-diyl))-bis(6-aminohexane-1,2-diyl))bis(decanamide)]
Membrane depolarization, DiSC3(5) fluorescence intensity (E. coli [1]): increase in a concentration-dependent manner
DAPI/PI staining of E. coli (membrane integrity) (E. coli [2]): blue and red fluorescence were all observed
inhibition at 3 µg/mL [3]: > 55%
Inner membrane permeabilization of E. coli (PI fluorescence) (E. coli [4]): permeabilized fast
Cell membrane morphology of E. coli (TEM) (E. coli [5]): their membrane was all dispersed
Fold increase in MIC toward MRSA (MRSA [6]): remained almost unchanged
Hemolysis (HC50) (red blood cells of mice): >250 µg/mL
Cell membrane morphology of MRSA (TEM) (MRSA [7]): their membrane was all dispersed
Inner membrane permeabilization of MRSA (PI fluorescence) (MRSA [8]): permeabilized fast
Time to thoroughly eliminate MRSA (MRSA [9]): ≤ 60 min
DAPI/PI staining of MRSA (membrane integrity) (MRSA [10]): blue and red fluorescence were all observed
Time required for eradicating E. coli (E. coli [11]): 30 min

CCCCCCCCCCCC(=O)N[C@@H](CCCCN)CN1CC(=O)N(c2ccc(N3CN(C[C@H](CCCCN)NC(=O)CCCCCCCCCCC)CC3=O)cc2)C1 [Compound 4, N,N'-((2S,2'S)-(1,4-Phenylenebis(4-oxoimidazolidine-3,1-diyl))-bis(6-aminohexane-1,2-diyl))didodecanamide]
Hemolysis (HC50) (red blood cells of mice): >250 µg/mL

CCCCCCCCCCCCCC(=O)N[C@@H](CCCCN)CN1CC(=O)N(c2ccc(N3CN(C[C@H](CCCCN)NC(=O)CCCCCCCCCCCCC)CC3=O)cc2)C1 [Compound 5, N,N'-((2S,2'S)-(1,4-Phenylenebis(4-oxoimidazolidine-3,1-diyl))-bis(6-aminohexane-1,2-diyl))ditetradecanamide]
Hemolysis (HC50) (red blood cells of mice): >250 µg/mL

CCCCCCCCCCCCCCCC(=O)N[C@@H](CCCCN)CN1CC(=O)N(c2ccc(N3CN(C[C@H](CCCCN)NC(=O)CCCCCCCCCCCCCCC)CC3=O)cc2)C1 [Compound 6, N,N'-((2S,2'S)-(1,4-Phenylenebis(4-oxoimidazolidine-3,1-diyl))-bis(6-aminohexane-1,2-diyl))dipalmitamide]
Hemolysis (HC50) (red blood cells of mice): >250 µg/mL

NCCCC[C@@H](CN1CC(=O)N(c2ccc(N3CN(C[C@H](CCCCN)NC(=O)CC45C[C@H]6C[C@@H](C4)C[C@@H](C5)C6)CC3=O)cc2)C1)NC(=O)CC12C[C@H]3C[C@@H](C1)C[C@@H](C2)C3 [Compound 7, N,N'-((2S,2'S)-(1,4-Phenylenebis(4-oxoimidazolidine-3,1-diyl))-bis(6-aminohexane-1,2-diyl))bis(2-((3S,5S,7S)-adamantan-1-yl)-acetamide)]
Hemolysis (HC50) (red blood cells of mice): >250 µg/mL

NCCCC[C@@H](CN1CC(=O)N(c2ccc(N3CN(C[C@H](CCCCN)NC(=O)Cc4ccc5ccccc5c4)CC3=O)cc2)C1)NC(=O)Cc1ccc2ccccc2c1 [Compound 8, N,N'-((2S,2'S)-(1,4-Phenylenebis(4-oxoimidazolidine-3,1-diyl))-bis(6-aminohexane-1,2-diyl))bis(2-(naphthalen-2-yl)acetamide)]
Hemolysis (HC50) (red blood cells of mice): >250 µg/mL

NCCCC(=O)N[C@@H](Cc1ccccc1)CN1CC(=O)N(c2ccc(N3CN(C[C@H](Cc4ccccc4)NC(=O)CCCN)CC3=O)cc2)C1 [Compound 9, N,N'-((2S,2'S)-(1,4-Phenylenebis(4-oxoimidazolidine-3,1-diyl))-bis(3-phenylpropane-1,2-diyl))bis(4-aminobutanamide)]
Hemolysis (HC50) (red blood cells of mice): >250 µg/mL

CCCCCCCCCC(=O)N[C@@H](Cc1ccccc1)CN1CC(=O)N(c2ccc(N3CN(C[C@H](Cc4ccccc4)NC(=O)CCCCCCCCC)CC3=O)cc2)C1 [Compound 10, N,N'-((2S,2'S)-(1,4-Phenylenebis(4-oxoimidazolidine-3,1-diyl))-bis(3-phenylpropane-1,2-diyl))bis(decanamide)]
Hemolysis (HC50) (red blood cells of mice): >250 µg/mL

CCCCCCCCCC(=O)N[C@@H](CCCCN)CNCC(=O)Nc1ccc(NC(=O)CNC[C@H](CCCCN)NC(=O)CCCCCCCCC)cc1 [Compound 11, N,N'-((2S,2'S)-(((1,4-Phenylenebis(azanediyl))bis(2-oxoethane-2,1-diyl))bis(azanediyl))bis(6-aminohexane-1,2-diyl))bis-(decanamide)]
Hemolysis (HC50) (red blood cells of mice): >250 µg/mL

CCn1cc(C(=O)O)c(=O)c2cc(F)c(N3CCNCC3)cc21 [norfloxacin, reference compound]
Fold increase in MIC toward MRSA (MRSA [6]): more than 22 fold
